Source: ChEMBL document CHEMBL1138259, “Novel fluorinated derivatives of the broad-spectrum MMP inhibitors N-hydroxy-2(R)-[[(4-methoxyphenyl)sulfonyl](benzyl)- and (3-picolyl)-amino]-3-methyl-butanamide as potential tools for the molecular imaging of activated MMPs with PET” (J Med Chem, 2007)

What was measured:
[1] = molecular target: Matrix metalloproteinase-9 (Homo sapiens, UniProt P14780); assay: Inhibition of MMP9
[2] = molecular target: Collagenase 3 (Homo sapiens, UniProt P45452)
[3] = molecular target: 72 kDa type IV collagenase (Homo sapiens, UniProt P08253); assay: Inhibition of MMP2
Chain of 72 kDa type IV collagenase (P08253 whole entry): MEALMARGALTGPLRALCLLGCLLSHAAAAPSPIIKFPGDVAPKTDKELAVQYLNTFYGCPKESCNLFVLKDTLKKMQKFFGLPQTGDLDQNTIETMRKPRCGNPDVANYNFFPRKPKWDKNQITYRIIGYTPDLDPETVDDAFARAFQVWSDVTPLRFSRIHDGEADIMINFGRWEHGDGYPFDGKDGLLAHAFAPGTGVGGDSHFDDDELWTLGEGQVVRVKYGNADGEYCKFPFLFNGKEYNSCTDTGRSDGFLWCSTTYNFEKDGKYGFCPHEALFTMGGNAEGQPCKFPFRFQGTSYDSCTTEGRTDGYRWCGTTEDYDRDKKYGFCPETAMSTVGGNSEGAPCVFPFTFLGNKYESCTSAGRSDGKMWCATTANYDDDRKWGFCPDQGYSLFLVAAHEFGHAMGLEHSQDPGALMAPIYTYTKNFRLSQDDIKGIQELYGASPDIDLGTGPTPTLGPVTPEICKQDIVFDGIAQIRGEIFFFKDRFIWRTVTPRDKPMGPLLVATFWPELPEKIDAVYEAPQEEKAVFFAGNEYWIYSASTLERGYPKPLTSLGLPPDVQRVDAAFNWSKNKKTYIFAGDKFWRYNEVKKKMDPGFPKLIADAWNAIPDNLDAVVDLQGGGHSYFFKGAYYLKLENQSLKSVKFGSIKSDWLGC

[4] = molecular target: Neutrophil collagenase (Homo sapiens, UniProt P22894); assay: Inhibition of MMP8
Chain of Neutrophil collagenase (P22894 whole entry): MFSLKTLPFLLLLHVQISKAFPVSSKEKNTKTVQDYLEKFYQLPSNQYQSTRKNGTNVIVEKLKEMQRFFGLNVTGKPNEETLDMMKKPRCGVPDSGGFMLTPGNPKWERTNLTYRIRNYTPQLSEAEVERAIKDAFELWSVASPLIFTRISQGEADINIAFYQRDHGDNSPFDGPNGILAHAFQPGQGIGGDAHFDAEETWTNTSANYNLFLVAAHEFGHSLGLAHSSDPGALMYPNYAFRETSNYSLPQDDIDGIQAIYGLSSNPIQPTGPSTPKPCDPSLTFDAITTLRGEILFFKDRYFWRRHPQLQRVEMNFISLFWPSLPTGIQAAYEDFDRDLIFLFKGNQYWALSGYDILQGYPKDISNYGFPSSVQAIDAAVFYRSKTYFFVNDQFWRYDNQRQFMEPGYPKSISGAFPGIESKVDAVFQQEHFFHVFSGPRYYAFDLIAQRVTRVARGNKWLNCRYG

[5] = Stability in C57BL/6 mouse plasma at 13 to 38 MBq.kg^-1 after 20 mins; type: ADME, organism-based; conditions: read-out: Stability
In short: (§1)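 Adult C57BL/6 mice (male and female, 25-30 g) received an ¹⁸F-radiotracer bolus in the tail vein and were killed with i.v. pentobarbitone at 2.5 or 20 min. Blood was drawn by cardiac puncture and plasma separated. Plasma from 2-3 mice (2.5 min) or 4 mice (20 min) was pooled and deproteinized with ice-cold acetonitrile. Supernatant was spiked with unlabeled reference and run on radio-HPLC to give the fraction of intact tracer versus metabolites.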

[6] = Stability in C57BL/6 mouse plasma at 13 to 38 MBq.kg^-1 after 2.5 mins; type: ADME, organism-based; conditions: read-out: Stability; in short: as §1
[7] = Lipophilicity, log D of the compound; type: physicochemical; conditions: octanol/water
In short: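 Shake-flask partition of ¹⁸F-radioligand between 1-octanol and 0.02 M phosphate buffer, pH 7.4. Both layers gamma-counted with decay back-correction. log D taken as log of cpm/mL octanol over cpm/mL buffer. Four repeats, reported as mean ± SD.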

Chain of Matrix metalloproteinase-9 (P14780 whole entry): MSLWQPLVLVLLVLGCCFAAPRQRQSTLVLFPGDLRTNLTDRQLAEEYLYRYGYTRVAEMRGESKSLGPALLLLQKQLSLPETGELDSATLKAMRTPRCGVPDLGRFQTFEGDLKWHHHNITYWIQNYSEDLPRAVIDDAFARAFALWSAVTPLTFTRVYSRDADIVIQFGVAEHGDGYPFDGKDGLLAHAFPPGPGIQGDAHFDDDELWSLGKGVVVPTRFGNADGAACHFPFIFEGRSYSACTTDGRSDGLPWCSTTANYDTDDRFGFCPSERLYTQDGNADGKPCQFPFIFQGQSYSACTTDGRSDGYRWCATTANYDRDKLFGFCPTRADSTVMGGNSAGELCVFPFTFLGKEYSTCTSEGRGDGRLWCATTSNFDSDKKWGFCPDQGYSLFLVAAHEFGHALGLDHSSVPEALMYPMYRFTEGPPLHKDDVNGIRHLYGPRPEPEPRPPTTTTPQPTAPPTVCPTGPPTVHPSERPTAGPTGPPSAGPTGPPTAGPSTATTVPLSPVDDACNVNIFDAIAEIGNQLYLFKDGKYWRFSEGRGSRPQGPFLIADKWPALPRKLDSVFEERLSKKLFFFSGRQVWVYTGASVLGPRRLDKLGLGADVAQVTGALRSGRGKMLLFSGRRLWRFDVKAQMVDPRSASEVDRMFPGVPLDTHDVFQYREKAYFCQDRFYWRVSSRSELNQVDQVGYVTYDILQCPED

COc1ccc(S(=O)(=O)N(Cc2ccc(F)nc2)[C@@H](C(=O)NO)C(C)C)cc1
IC50 [1]: 0.5 nM
IC50 [2]: 0.9 nM
IC50 [3]: 8 nM
IC50 [4]: 0.9 nM

COc1ccc(S(=O)(=O)N(Cc2ccc(F)nc2)[C@@H](C(=O)O)C(C)C)cc1
IC50 [1]: 9820 nM
IC50 [2]: 30000 nM
IC50 [3]: 35000 nM
IC50 [4]: 22000 nM

CC(C)[C@H](C(=O)NO)N(Cc1ccccc1)S(=O)(=O)c1ccc(N(C)C)cc1
IC50 [1]: 614 nM
IC50 [2]: 10 nM
IC50 [3]: 335 nM
IC50 [4]: 105 nM

CC(C)[C@H](C(=O)O)N(Cc1ccccc1)S(=O)(=O)c1ccc(N(C)C)cc1
IC50 [1]: 15000 nM
IC50 [2]: 14000 nM
IC50 [3]: 41000 nM
IC50 [4]: 14000 nM

CC(C)[C@H](C(=O)NO)N(Cc1ccccc1)S(=O)(=O)c1ccc(OCC[18F])cc1
remaining at 20 min [5]: 37%
remaining at 2.5 min [6]: 86%
logD [7]: 2.02

CC(C)[C@H](C(=O)NO)N(Cc1cccnc1)S(=O)(=O)c1ccc(OCC[18F])cc1
remaining at 20 min [5]: 53%
logD [7]: 1.34

CC(C)[C@H](C(=O)O)N(Cc1ccccc1)S(=O)(=O)c1ccc(OCCI)cc1
IC50 [1]: 1350 nM
IC50 [3]: 207 nM

COc1ccc(S(=O)(=O)N(Cc2cccnc2F)[C@@H](C(=O)NO)C(C)C)cc1
IC50 [1]: 51 nM
IC50 [2]: 50 nM
IC50 [3]: 19 nM
IC50 [4]: 18 nM

CC(C)[C@H](C(=O)NO)N(Cc1cccnc1)S(=O)(=O)c1ccc([N+](=O)[O-])cc1
IC50 [1]: 5150 nM
IC50 [2]: 10 nM
IC50 [3]: 756 nM
IC50 [4]: 14 nM

CC(C)[C@H](C(=O)O)N(Cc1ccccc1)S(=O)(=O)c1ccc(OCCF)cc1
IC50 [1]: 1300 nM
IC50 [2]: > 100000 nM
IC50 [3]: 5590 nM
IC50 [4]: 2460 nM

CC(C)[C@H](C(=O)NO)N(Cc1cccnc1)S(=O)(=O)c1ccc(F)cc1
IC50 [1]: 414 nM
IC50 [2]: 527 nM
IC50 [3]: 120 nM
IC50 [4]: 228 nM

CC(C)[C@H](C(=O)NO)N(Cc1cccnc1)S(=O)(=O)c1ccc(N(C)C)cc1
IC50 [1]: 1330 nM
IC50 [2]: 1340 nM
IC50 [3]: 992 nM
IC50 [4]: 1200 nM

CC(C)[C@H](C(=O)NO)N(Cc1ccccc1)S(=O)(=O)c1ccc(OCCI)cc1
IC50 [1]: 69 nM
IC50 [2]: 10 nM
IC50 [3]: 22 nM
IC50 [4]: 3 nM

CC(C)[C@H](C(=O)NO)N(Cc1cccnc1)S(=O)(=O)c1ccc(OCCF)cc1
IC50 [1]: 7 nM
IC50 [2]: 0.8 nM
IC50 [3]: 3 nM
IC50 [4]: 2 nM

COc1ccc(S(=O)(=O)N(Cc2cccnc2Br)[C@@H](C(=O)NO)C(C)C)cc1
IC50 [1]: 103 nM
IC50 [2]: 59 nM
IC50 [3]: 30 nM
IC50 [4]: 75 nM

COc1ccc(S(=O)(=O)N(Cc2cccnc2Br)[C@@H](C(=O)O)C(C)C)cc1
IC50 [1]: 35000 nM
IC50 [2]: 34000 nM
IC50 [3]: 9110 nM
IC50 [4]: 7480 nM

CC(C)[C@H](C(=O)O)N(Cc1cccnc1)S(=O)(=O)c1ccc(F)cc1
IC50 [1]: > 100000 nM
IC50 [2]: > 100000 nM
IC50 [3]: > 100000 nM
IC50 [4]: 71000 nM

CC(C)[C@H](C(=O)NO)N(Cc1ccccc1)S(=O)(=O)c1ccc(F)cc1
IC50 [1]: 281 nM
IC50 [2]: 384 nM
IC50 [3]: 239 nM
IC50 [4]: 12 nM

CC(C)[C@H](C(=O)O)N(Cc1ccccc1)S(=O)(=O)c1ccc(F)cc1
IC50 [1]: 821 nM
IC50 [2]: 9140 nM
IC50 [3]: 4350 nM
IC50 [4]: 754 nM

COc1ccc(S(=O)(=O)N(Cc2ccc(Br)nc2)[C@@H](C(=O)NO)C(C)C)cc1
IC50 [1]: 23 nM
IC50 [2]: 24 nM
IC50 [3]: 2 nM
IC50 [4]: 20 nM

COc1ccc(S(=O)(=O)N(Cc2ccc(Br)nc2)[C@@H](C(=O)O)C(C)C)cc1
IC50 [1]: 6930 nM
IC50 [2]: 3260 nM
IC50 [3]: 6120 nM
IC50 [4]: 6760 nM

COc1ccc(S(=O)(=O)N(Cc2cccnc2F)[C@@H](C(=O)O)C(C)C)cc1
IC50 [1]: 10000 nM
IC50 [2]: 41000 nM
IC50 [3]: 20000 nM
IC50 [4]: 78000 nM

CC(C)[C@H](C(=O)NO)N(Cc1ccccc1)S(=O)(=O)c1ccc(OCCF)cc1
IC50 [1]: 50 nM
IC50 [2]: 11 nM
IC50 [3]: 4 nM
IC50 [4]: 2 nM
